The subject of series [1] is A549. The series is described as follows: Induction of apoptosis in human A549 cells assessed as increase in caspase 3 activity at 2.5 uM preincubated for 1 hr followed by 0.77 mW/cm2 white light irradiation for 80 mins measured after 16 hrs by colorimetric method relative to control. It is filed as functional. An outline of the steps: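 A549 cells (1×10^6) given compound 2.5 µM for 1 h, then light 80 min; caspase activities measured at 16 h in whole-cell extracts with kits, colorimetric for caspase-3 and fluorimetric for caspase-8; untreated photo-exposed cells as control; five replicates, mean ± SEM.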

For series [2], the system named is A549. The series is described as follows: Induction of apoptosis in human A549 cells assessed as pro-caspase 3 level at 2.5 uM preincubated for 1 hr followed by 0.77 mW/cm2 white light irradiation for 80 mins measured after 16 hrs by immunoblot analysis relative to control. It is filed as functional. An outline of the steps:
(§1)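 Whole-cell extracts from A549 cells (1×10^6) treated with 0 or 2.5 µM compound, photo-exposed 80 min, lysed in Tris pH 7.4/NaCl/EDTA/Triton with protease inhibitors; 30 µg protein on 12% SDS-PAGE, nitrocellulose, milk block, caspase-3 antibody overnight 4 °C, HRP secondary, chemiluminescence; band ratio to normal control (=1) after loading-control normalisation.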
Background: Immunoblotting shows a protein as a band on a membrane.

In series [3] the test system is A549. Kind of series: Photocytotoxicity in human A549 cells assessed as decrease in cell survival at 2.5 uM preincubated for 1 hr followed by 0.77 mW/cm2 white light irradiation for 80 mins measured after 24 hrs in presence of caspase 9 inhibitor Z-LEHD-FMK by MTT assay. It is filed as functional, cell-based. An outline of the steps: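 Cells pre-incubated 1 h with caspase-9 inhibitor Z-LEHD-FMK (20 µM), then compound 2.5 µM for 1 h and light 80 min (0.77 mW/cm²); viability at 24 h by MTT; five replicates, mean ± SEM.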
(In general: Tetrazolium assays rely on reduction of a dye to a coloured formazan, in cell work by metabolically active cells.)

Series [4] relates to A549. The series is described as follows: Induction of morphological changes in human A549 cells assessed as changes in cell outline preincubated for 1 hr followed by 0.77 mW/cm2 white light irradiation for 80 mins measured after 24 hrs by phase contrast microscopy. The class given is functional, cell-based. Summed up:
(§2)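 A549 cells (1×10^5/well) on coverslips given vehicle (0.1% DMSO) or compound (0.625, 1.25, 2.5 µM) for 1 h, then irradiated 80 min (0.77 mW/cm²); kept 24 h in regular medium and examined unstained by phase-contrast microscopy (40× objective); representative fields imaged; experiments done three times.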

A short description of series [5]: Cell cycle arrest in human A549 cells assessed as accumulation at subG1 phase at 2.5 uM preincubated for 1 hr followed by 0.77 mW/cm2 white light irradiation for 80 mins measured after 24 hrs in presence of 100 uM of beta-carotene by propidium iodide staining based flow cytometry (reference value: 8.2 +/- 1.1%). The class given is functional. On the technique in general: A flow cytometer gives signals particle by particle.

The species entered for the next series is Bos taurus. The series is described as follows: Binding affinity to calf thymus duplex DNA by UV-visible spectra analysis.
A short description of series [6]: Cell cycle arrest in human A549 cells assessed as accumulation at subG1 phase at 2.5 uM preincubated for 1 hr followed by 0.77 mW/cm2 white light irradiation for 80 mins measured after 24 hrs in presence of 5 mM of NAC by propidium iodide staining based flow cytometry (reference value: 8.2 +/- 1.1%). It is filed as functional.
Series [7] relates to A549. Kind of series: Induction of apoptosis in human A549 cells assessed as accumulation at subG1 phase at 5 to 50 uM preincubated for 1 hr followed by 0.77 mW/cm2 white light irradiation for 30 mins measured after 24 hrs by propidium iodide staining based flow cytometry relative to control. It is filed as functional. Summed up: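 Cells exposed 1 h to compound (5-50 µM; vehicle 0.1% DMSO), washed, then irradiated (0.77 mW/cm²) for 0, 30 or 80 min; after serum addition kept 24 h. PI/RNase A staining in hypotonic 0.1% citrate-0.1% Triton X-100, 30 min, 37 °C; sub-G1 peak by flow cytometry, debris gated out, ≥2×10^4 cells; five replicates, mean ± SEM.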

Series [8] can be described thus: Photocytotoxicity against human L-132 cells at 50 uM using 0.77 mW/cm2 white light irradiation by MTT assay. The class given is toxicity, cell-based. To be noted: l132, 50 µM.
A short description of series [9]: Drug uptake in human A549 cells assessed as mean fluorescence intensity at 2.5 uM after 24 hrs by flow cytometry (reference value: 5.4 +/- 1.5). To be noted: a549, 24 h. The class given is ADME, cell-based.
Series [10] can be described thus: Drug uptake in mitochondria of human A549 cells at 100 nM measured up to 4 hrs by Mito-Tracker green staining based confocal microscopy. It is filed as ADME. To be noted: a549, 4 h, 0.1 µM. Summed up: (§3)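 Overnight-seeded A549 cells loaded with dye (100 nM), incubation periods 0.5-4 h tested, then ER-Tracker Green (500 nM) or MitoTracker Green (100 nM) for 30 min at 37 °C; washed, confocal imaging: trackers ex 488/em 500-530 nm, dye ex 543/em 560-640 nm; overlap of images judged.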

Series [11] can be described thus: Drug uptake in human L-132 cells assessed as mean fluorescence intensity at 2.5 uM after 2 hrs by flow cytometry (reference value: 4.6 +/- 1.2). It is filed as ADME, cell-based. To be noted: l132, 2 h.
A short description of series [12]: Drug uptake in human A549 cells assessed as mean fluorescence intensity at 2.5 uM after 4 hrs by flow cytometry (reference value: 5.4 +/- 1.5). It is filed as ADME, cell-based. To be noted: a549, 4 h.
For series [13], the system named is A549. The series is described as follows: Induction of apoptosis in human A549 cells assessed as pro-caspase 3 level at 2.5 uM preincubated for 1 hr followed by 0.77 mW/cm2 white light irradiation for 80 mins measured after 24 hrs by immunoblot analysis relative to control. The class given is functional. Summed up:
as §1

Series [14] has as its system A549. The series is described as follows: Induction of apoptosis in human A549 cells assessed as increase in caspase 9 activity at 2.5 uM preincubated for 1 hr followed by 0.77 mW/cm2 white light irradiation for 80 mins measured after 16 hrs in presence of caspase-9 inhibitor Z-LEHD-FMK by immunoblot analysis. The class given is functional, cell-based.
Series [15] can be described thus: Drug uptake in endoplasmic reticulum of human A549 cells at 100 nM measured up to 4 hrs by ER-Tracker green staining based confocal microscopy. The class given is ADME, cell-based. To be noted: a549, 4 h, 0.1 µM. Summed up:
as §3

Series [16] can be described thus: Drug uptake in human A549 cells assessed as mean fluorescence intensity at 2.5 uM after 2 hrs by flow cytometry (reference value: 5.4 +/- 1.5). To be noted: a549, 2 h. It is filed as ADME, cell-based.
The test system of series [17] is A549. Kind of series: Induction of morphological changes in human A549 cells assessed as increase in floating cells without adhering ability up to 2.5 uM preincubated for 1 hr followed by 0.77 mW/cm2 white light irradiation for 80 mins measured after 24 hrs by phase contrast microscopy. The class given is functional, cell-based. An outline of the steps: as §2
Series [18] concerns A549. Kind of series: Induction of morphological changes in human A549 cells assessed as cell shrinking up to 2.5 uM preincubated for 1 hr followed by 0.77 mW/cm2 white light irradiation for 80 mins measured after 24 hrs by phase contrast microscopy. It is filed as functional, cell-based. Summed up:
as §2

Series [19] concerns A549. Kind of series: Photocytotoxicity against human A549 cells assessed as decrease in cell viability at 500 to 5000 nM preincubated for 1 hr followed by 0.77 mW/cm2 white light irradiation measured after 24 hrs by MTT assay. The class given is functional, cell-based. To be noted: TDE = time-dependent effect. Summed up:
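A549 cells (1×10^4/well), plated overnight, given compound for 1 h in serum-free medium, washed twice with PBS, irradiated 0.5, 1, 2 or 4 h at 0.77 mW/cm² (37 °C, 5% CO₂), then 24 h in regular medium; MTT 0.5 mg/mL for 6 h, formazan dissolved in 0.01 N HCl/10% SDS, A550.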

A short description of series [20]: Cytotoxicity against human WI38 cells assessed as reduction in cell viability at 50 uM under dark condition by MTT assay. To be noted: wi-38, 50 µM. The class given is toxicity, cell-based.

Active and inactive are the calls of the source. The calls are words filed in the database; no cut-off is given here.

The results in this text go back to ChEMBL document CHEMBL3865807, “Syntheses and photodynamic activity of some glucose-conjugated BODIPY dyes” (Eur J Med Chem, 2016).

`CCC1=C(C)C2=C(C)c3c(C)c(CC)c(C)n3[B-](F)(F)[N+]2=C1/C=C/c1ccc(O[C@H]2O[C@H](CO)[C@@H](O)[C@H](O)[C@H]2O)cc1`: the “fold change (FC)” value is listed as 2.9 with A549 [1], 0.6 in the series on A549 [2], 2.8 - 3.3 in the series with A549 [7] and 0.2 in the series with A549 [13]. Further, the outcome with A549 [3], in the series on A549 [14], in the series on A549 [17] and in the series with A549 [18] was Active. In addition, the Activity entry was “Dose-dependent effect” in the series with A549 [4]; 43.2% in [5]; 46.5% in series [6]; 5 to 7% in [8]; “Tde” in the series on A549 [19]; “Non-Toxic” in series [20]. For the same compound, in the series listed under Bos taurus, the Kb worked out at 1.8 ×10⁴ /M. In addition, the Flu intensity is 46.7 in [9], 63.5 in [11], 66.2 to 68.9 in series [12] and 95.3 to 98.5 in [16]. For the same compound, the Drug uptake result in [10] and in [15] was “Active” throughout.
